Results as given in publication PMC3074966 (European journal of medicinal chemistry, 2010).
pIC50: −log10 of the molar value. Blank lines part the entries; values can stand above or below the compound they belong to.

Legend:
[1] = test system: panel of five human cell lines (HeLa, A549, HL-60, Jurkat, K562); test: Antiproliferative assay, summary over the cell line panel; format: cell-based
HeLa cells [2] = test: Annexin-V/PI assay; format: cell-based, human; conditions: 24 h, compared with control
HeLa cells [3] = test: Flow cytometric analysis of cell cycle distribution; format: cell-based, human; conditions: after 48 h of treatment (data not shown)
Summary of the method: (§1)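 Exponentially growing cells (5 × 10⁵) were exposed to varying concentrations of test compound for 24 and 48 h. They were then collected and fixed in ice-cold 70% ethanol, then treated with lysis buffer containing RNase A and 0.1% Triton X-100. Cells were stained with propidium iodide and analysed by flow cytometry, with sub-G1 (hypodiploid) DNA content scored at 48 h.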

Jurkat cells = test: as above; format: cell-based, human; conditions: after 48 h of treatment (data not shown)
Summary of the method: as §1

HeLa cells [4] = test: Western blot analysis; format: cell-based, human
caspase-3 in HeLa cells = test: Caspase-3 assay; format: cell-based, human; conditions: 24 and 48 h
HeLa cells [5] = test: ROS production; format: cell-based, human; conditions: 24 and 48 h, HE and H2-DCFDA
HeLa cells [6] = test: Mitochondrial membrane potential; format: cell-based, human; conditions: 24 and 48 h
[7] = average antiproliferative activity

pIC50 ([1]; Homo sapiens, read-out: IC50 against HeLa, HL-60, Jurkat and K562 cells): 5.68 to 5.82
SMILES: COc1cc(C(=O)c2sc3ccccc3c2-c2ccccc2)cc(OC)c1OC [Compound 3a, (3,4,5-Trimethoxyphenyl)(3-phenylbenzo[b]thiophen-2-yl) methanone]

SMILES: COc1ccc(Nc2c(C(=O)c3cc(OC)c(OC)c(OC)c3)sc3ccccc23)cc1 [Compound 4d, (3-(4-Methoxyphenylamino)benzo[b]thiophen-2-yl)(3,4,5-trimethoxyphenyl)methanone]
loss in activity relative to unsubstituted 4a [1, 7]: ~50%

fold lower IC50 than 3k ([1]; over the five cell lines): 2- to 15 fold
SMILES: CCOc1ccc(Nc2c(C(=O)c3cc(OC)c(OC)c(OC)c3)sc3ccccc23)cc1 [Compound 4e, (3-(4-Ethoxyphenylamino)benzo[b]thiophen-2-yl)(3,4,5-trimethoxyphenyl)methanone]
annexin-V positive cells (HeLa cells [2]): induced an accumulation of annexin-V positive cells | hypodiploid peak (sub-G1) indicative of apoptosis (HeLa cells [3]): appeared in both cell lines | hypodiploid peak (sub-G1) indicative of apoptosis (Jurkat cells): appeared in both cell lines | expression of Bax (HeLa cells [4]): remained unchanged | expression of Bcl-2 (HeLa cells [4]): slight decrease | cyclin B1 expression (HeLa cells [4]; 24 or 48 h): concentration-dependent increase | phosphatase cdc25c (phosphorylation state) (HeLa cells [4]; 24 or 48 h): slower migrating forms of phosphatase cdc25c were present | 89 kDa cleaved fragment of PARP (HeLa cells [4]; 24 h and 48 h): increased | expression of p53 (HeLa cells [4]; increasing concentrations): no difference | activation of caspase-3 (caspase-3 in HeLa cells): activation of caspase-3 in a time- and concentration-dependent manner | production of ROS (HeLa cells [5]): induces the production of large amounts of ROS | fold increase in activity relative to unsubstituted 4a [1, 7]: 5 fold | fold difference in average antiproliferative activity between 4e and 4d ([1]; most active vs least active 3-anilino derivative): 9 fold | mitochondrial membrane potential (Rho 123 fluorescence) (HeLa cells [6]): reduction of Rho 123 fluorescence intensity

SMILES: CCOc1ccc(Nc2c(C(=O)c3cc(OC)c(OC)c(OC)c3)sc3cc(C)ccc23)cc1 [Compound 4g, (3-(4-Ethoxyphenylamino)-6-methylbenzo[b]thiophen-2-yl) (3,4,5-trimethoxyphenyl)methanone]
fold less potent than 4e ([1]; over the five cell lines): 4- to 20 fold
